From ChEMBL document CHEMBL1128270 (J Med Chem, 1995)

Tests used:
[1] = Selectivity as the ratio of IC50 value against alpha-1 receptor to that of 5-hydroxytryptamine 1A receptor
Procedure, shortened: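 Ratio of the α1 IC50 to the 5-HT1A IC50 ([3H]-8-OH-DPAT, rat cortex). For α1, male Sprague-Dawley rat cortex membranes were prepared in 50 mM Tris-HCl pH 7.7 with 10 μM pargyline and 0.1% ascorbate.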

[2] = tested on: Dopamine D2 receptor and serotonin 1a receptor (Rattus norvegicus); experiment: Selectivity as the ratio of IC50 value against D-2 receptor to that of 5-hydroxytryptamine 1A receptor
[3] = biological target: T1, 5-hydroxytryptamine receptor 1A (Rattus norvegicus, UniProt P19327); experiment: In vitro binding affinity measured on serotonin 5-hydroxytryptamine 1A receptor using [3H]8-OH-DPAT as radioligand.
T1 sequence (P19327 whole entry): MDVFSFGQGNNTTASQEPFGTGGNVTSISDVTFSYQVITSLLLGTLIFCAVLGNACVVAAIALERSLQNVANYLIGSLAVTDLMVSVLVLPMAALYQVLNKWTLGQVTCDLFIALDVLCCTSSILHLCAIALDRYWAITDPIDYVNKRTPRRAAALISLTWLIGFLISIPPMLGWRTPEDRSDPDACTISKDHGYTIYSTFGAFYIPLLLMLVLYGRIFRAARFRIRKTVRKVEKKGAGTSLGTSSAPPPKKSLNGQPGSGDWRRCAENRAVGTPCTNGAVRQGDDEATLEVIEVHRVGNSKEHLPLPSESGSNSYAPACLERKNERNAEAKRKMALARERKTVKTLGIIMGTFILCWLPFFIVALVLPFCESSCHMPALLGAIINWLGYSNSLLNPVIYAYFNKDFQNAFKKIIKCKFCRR

[4] = biological target: T2, Adrenergic receptor alpha-1 (Rattus norvegicus, UniProt P15823+P23944+P43140); experiment: In vitro binding affinity measured on alpha-1 adrenergic receptor using [3H]prazosin as radioligand.; assay type: protein assay
T2 sequence (P15823 whole entry): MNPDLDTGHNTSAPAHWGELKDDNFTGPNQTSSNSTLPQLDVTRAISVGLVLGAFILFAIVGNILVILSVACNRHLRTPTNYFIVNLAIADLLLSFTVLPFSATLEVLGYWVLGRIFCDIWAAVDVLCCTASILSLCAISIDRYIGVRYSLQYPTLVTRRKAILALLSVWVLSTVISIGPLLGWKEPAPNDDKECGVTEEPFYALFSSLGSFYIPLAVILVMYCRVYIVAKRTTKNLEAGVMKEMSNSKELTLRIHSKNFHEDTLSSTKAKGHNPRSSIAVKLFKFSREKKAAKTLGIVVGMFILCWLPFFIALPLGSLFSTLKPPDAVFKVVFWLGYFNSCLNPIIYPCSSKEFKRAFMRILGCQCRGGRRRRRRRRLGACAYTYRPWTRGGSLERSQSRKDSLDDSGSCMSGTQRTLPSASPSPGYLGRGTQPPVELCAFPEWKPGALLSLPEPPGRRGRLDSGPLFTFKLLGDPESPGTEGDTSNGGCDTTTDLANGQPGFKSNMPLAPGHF
T2 sequence (P23944 whole entry): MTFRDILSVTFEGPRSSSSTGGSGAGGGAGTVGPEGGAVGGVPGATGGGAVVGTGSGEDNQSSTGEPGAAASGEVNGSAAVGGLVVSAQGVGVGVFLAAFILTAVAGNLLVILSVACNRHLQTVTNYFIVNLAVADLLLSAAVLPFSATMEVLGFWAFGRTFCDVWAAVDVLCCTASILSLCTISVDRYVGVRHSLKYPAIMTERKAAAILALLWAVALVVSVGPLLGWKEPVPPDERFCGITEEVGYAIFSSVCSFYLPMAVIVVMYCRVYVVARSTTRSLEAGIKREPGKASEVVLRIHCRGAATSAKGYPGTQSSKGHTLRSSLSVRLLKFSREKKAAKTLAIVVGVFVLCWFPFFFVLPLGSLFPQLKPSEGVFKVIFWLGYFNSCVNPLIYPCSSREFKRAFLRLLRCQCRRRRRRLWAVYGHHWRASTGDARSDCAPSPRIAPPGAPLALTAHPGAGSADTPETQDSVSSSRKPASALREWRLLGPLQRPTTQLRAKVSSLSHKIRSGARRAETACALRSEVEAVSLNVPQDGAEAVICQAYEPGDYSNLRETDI
T2 sequence (P43140 whole entry): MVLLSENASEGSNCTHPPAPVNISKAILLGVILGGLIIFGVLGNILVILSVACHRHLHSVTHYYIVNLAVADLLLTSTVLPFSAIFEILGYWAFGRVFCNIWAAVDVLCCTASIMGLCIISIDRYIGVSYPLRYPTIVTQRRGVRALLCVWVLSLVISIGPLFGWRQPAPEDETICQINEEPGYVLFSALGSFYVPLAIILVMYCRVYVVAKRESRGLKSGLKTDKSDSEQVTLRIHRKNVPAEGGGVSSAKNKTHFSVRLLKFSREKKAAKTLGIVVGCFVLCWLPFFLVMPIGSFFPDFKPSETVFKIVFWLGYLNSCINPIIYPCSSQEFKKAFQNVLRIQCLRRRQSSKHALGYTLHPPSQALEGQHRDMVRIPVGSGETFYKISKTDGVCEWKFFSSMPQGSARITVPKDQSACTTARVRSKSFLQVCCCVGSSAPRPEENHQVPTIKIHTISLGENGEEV

D(2) dopamine receptor = D(2) dopamine receptor (Rattus norvegicus, UniProt P61169); experiment: The compound was evaluated for the binding affinity towards Dopamine receptor D2 binding site using [3H]spiroperidol.
Chain of D(2) dopamine receptor (P61169 whole entry): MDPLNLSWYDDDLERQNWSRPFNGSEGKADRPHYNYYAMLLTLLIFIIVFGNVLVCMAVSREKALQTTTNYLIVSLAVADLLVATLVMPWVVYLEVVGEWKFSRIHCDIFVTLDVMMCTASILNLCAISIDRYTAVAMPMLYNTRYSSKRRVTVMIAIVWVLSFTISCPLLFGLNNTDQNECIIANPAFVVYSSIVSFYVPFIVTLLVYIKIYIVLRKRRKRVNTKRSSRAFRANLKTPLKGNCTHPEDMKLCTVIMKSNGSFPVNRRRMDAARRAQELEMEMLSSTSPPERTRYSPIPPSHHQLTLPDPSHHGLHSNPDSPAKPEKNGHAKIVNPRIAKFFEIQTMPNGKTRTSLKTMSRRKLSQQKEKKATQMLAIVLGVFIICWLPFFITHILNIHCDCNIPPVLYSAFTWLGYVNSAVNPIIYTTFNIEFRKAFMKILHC
Procedure, shortened: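 IC50 came from 7–9 drug concentrations in triplicate, over 2–4 independent experiments, analysed with EBDA. Specific binding exceeded 75% of total.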

Selectivity [1]: 49
Selectivity [2]: 30
IC50 [3]: 40.3 nM
IC50 [4]: 1960 nM
IC50 (D(2) dopamine receptor): 1200 nM
Structure (SMILES): COc1ccc2c(c1)C(NCCN1CCN(c3ccccc3OC)CC1)CCC2 (stereo not given)
